According to ChEMBL document CHEMBL1165965, “Synthesis and structure-activity relationships of 1,2,3,4-tetrahydropyrido[2,3-b]pyrazines as potent and selective inhibitors of the anaplastic lymphoma kinase” (Bioorg Med Chem, 2010):

Tests used:
[1] = biological target: Protein-tyrosine kinase 6 (Homo sapiens) (UniProt Q13882); experiment: Inhibition of BRK at 1 uM
Method in brief: (§1)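 Ambit KINOMEscan screen at a single concentration across a 250–400 kinase panel, recorded as percent inhibition. Selectivity was expressed as S(90), the fraction of kinases inhibited >90%.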

[2] = biological target: Tyrosine-protein kinase JAK1 (Homo sapiens) (UniProt P23458); experiment: Inhibition of JAK1 JH1 catalytic domain at 1 uM
Chain of Tyrosine-protein kinase JAK1 (Homo sapiens) (P23458 whole entry, the tested form may be a part): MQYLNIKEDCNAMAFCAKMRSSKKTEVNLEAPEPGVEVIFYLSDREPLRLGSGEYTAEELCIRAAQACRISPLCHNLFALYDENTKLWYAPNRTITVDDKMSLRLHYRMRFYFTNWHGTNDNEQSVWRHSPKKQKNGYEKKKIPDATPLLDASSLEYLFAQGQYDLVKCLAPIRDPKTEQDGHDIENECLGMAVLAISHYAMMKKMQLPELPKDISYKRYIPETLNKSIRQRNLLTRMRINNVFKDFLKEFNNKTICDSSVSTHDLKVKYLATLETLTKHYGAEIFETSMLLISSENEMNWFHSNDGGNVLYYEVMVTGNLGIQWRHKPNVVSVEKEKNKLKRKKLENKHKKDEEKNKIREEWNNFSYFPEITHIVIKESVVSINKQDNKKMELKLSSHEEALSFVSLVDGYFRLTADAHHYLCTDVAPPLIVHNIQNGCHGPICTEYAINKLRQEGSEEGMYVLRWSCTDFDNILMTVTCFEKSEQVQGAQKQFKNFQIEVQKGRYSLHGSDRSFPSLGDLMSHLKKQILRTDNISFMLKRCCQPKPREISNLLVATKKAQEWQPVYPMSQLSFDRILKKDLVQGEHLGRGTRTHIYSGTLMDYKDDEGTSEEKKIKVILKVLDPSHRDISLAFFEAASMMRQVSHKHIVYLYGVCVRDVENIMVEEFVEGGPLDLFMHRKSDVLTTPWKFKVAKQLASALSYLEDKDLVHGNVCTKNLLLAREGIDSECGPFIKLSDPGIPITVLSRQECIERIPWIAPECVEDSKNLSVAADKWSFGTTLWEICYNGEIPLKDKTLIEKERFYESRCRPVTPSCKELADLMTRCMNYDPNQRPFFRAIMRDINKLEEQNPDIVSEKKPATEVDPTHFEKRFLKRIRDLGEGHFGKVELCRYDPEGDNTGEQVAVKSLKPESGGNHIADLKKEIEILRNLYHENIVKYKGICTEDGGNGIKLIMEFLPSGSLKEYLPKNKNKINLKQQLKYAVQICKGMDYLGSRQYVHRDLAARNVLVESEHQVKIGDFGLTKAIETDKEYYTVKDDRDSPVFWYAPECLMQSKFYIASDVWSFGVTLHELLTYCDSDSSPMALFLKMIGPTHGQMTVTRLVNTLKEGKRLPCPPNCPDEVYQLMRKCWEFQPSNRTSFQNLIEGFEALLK
Method in brief: (§2)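 Single-concentration screen on the Ambit KINOMEscan platform, run against a panel of 250–400 kinases. Per-kinase inhibition was also summarized as S(90), the fraction of kinases inhibited by more than 90%.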

[3] = tested on: Tyrosine-protein kinase ABL1 (Homo sapiens), P00519 [H396P]; experiment: Inhibition of ABL1 H396P mutant at 1 uM; method in brief: as §1
[4] = biological target: Ribosomal protein S6 kinase alpha-4 (Homo sapiens) (UniProt O75676); experiment: Inhibition of RPS6KA4 C-terminal domain2 at 1 uM
Chain of Ribosomal protein S6 kinase alpha-4 (Homo sapiens) (O75676 whole entry, looked up, the tested form may be a part): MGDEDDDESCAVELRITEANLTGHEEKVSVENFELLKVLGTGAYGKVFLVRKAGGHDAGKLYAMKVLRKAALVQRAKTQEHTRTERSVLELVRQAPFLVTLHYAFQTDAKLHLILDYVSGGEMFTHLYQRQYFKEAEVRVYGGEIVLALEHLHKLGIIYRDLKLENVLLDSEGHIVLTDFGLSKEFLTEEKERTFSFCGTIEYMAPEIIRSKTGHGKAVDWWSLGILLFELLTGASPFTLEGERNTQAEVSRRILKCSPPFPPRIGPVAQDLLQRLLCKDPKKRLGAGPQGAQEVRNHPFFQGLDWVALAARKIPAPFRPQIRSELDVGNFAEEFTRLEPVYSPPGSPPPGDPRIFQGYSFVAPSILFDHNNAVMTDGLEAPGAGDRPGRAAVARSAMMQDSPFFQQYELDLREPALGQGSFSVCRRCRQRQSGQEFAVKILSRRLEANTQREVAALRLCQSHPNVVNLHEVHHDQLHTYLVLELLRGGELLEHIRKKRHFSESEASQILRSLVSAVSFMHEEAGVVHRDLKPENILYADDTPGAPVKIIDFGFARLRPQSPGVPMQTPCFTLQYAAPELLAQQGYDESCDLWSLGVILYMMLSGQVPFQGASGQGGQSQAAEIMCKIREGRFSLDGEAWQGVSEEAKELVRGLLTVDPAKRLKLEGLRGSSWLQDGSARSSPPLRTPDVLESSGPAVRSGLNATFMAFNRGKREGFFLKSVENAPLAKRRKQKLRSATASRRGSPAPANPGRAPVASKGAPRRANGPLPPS

[5] = biological target: Serine/threonine-protein kinase Chk2 (Homo sapiens) (UniProt O96017); experiment: Inhibition of CHEK2 at 1 uM
Chain of Serine/threonine-protein kinase Chk2 (Homo sapiens) (O96017 whole entry): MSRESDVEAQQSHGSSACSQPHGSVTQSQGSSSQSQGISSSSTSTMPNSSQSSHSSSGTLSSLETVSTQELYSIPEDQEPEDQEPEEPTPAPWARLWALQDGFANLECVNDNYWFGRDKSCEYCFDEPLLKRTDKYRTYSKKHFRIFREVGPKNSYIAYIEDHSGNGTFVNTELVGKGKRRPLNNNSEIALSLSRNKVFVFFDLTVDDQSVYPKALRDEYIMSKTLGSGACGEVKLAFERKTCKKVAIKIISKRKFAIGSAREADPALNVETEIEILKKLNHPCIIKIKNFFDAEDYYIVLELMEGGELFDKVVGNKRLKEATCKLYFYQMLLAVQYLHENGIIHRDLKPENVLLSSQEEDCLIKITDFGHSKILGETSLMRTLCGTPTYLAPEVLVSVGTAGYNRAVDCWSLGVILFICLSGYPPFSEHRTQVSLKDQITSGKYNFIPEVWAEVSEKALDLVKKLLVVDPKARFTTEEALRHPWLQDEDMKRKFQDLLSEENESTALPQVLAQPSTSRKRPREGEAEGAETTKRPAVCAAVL

[6] = biological target: T1, Cyclin-dependent kinase 11A (Homo sapiens) (UniProt Q9UQ88); experiment: Inhibition of CDC2L2 at 1 uM
T1 sequence (whole entry): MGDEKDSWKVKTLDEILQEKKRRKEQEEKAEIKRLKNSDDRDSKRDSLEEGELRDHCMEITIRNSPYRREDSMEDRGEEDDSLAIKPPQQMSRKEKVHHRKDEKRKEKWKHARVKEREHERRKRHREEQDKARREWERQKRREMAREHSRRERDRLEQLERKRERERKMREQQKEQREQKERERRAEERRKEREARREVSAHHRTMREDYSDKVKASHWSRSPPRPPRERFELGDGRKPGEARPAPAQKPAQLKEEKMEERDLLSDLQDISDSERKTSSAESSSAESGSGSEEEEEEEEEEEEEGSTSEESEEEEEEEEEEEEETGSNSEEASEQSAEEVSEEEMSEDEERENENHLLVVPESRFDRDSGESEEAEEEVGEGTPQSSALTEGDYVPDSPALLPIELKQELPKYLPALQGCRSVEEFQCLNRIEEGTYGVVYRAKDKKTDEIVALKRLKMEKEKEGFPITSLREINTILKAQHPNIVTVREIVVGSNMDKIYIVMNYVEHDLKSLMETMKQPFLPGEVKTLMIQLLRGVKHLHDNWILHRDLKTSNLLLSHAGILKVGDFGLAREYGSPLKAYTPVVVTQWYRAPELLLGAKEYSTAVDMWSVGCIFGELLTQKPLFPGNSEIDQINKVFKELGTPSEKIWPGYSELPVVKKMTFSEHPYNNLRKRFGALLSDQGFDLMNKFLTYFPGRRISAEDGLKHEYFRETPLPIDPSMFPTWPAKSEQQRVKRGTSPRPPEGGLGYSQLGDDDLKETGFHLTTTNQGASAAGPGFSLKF

[7] = biological target: T2, Dual specificity tyrosine-phosphorylation-regulated kinase 2 (Homo sapiens) (UniProt Q92630); experiment: Inhibition of DYRK2 at 1 uM
T2 sequence (whole entry): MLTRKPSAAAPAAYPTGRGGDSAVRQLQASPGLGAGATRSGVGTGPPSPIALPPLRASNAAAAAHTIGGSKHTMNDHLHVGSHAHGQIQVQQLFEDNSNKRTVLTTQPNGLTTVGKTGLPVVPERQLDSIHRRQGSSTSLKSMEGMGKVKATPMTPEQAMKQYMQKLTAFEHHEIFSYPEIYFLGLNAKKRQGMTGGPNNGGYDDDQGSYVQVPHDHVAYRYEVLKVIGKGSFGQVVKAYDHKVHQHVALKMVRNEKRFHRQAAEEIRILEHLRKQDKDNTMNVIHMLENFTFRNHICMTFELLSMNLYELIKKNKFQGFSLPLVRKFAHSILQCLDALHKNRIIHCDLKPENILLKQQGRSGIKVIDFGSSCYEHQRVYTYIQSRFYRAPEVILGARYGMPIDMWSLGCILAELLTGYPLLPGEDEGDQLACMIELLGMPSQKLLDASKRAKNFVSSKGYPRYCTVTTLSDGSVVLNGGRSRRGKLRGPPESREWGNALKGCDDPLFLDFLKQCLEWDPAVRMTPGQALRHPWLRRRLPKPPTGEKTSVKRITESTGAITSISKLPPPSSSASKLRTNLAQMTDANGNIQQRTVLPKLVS

[8] = biological target: Tyrosine-protein kinase HCK (Homo sapiens) (UniProt P08631); experiment: Inhibition of HCK at 1 uM; method in brief: as §2
Chain of Tyrosine-protein kinase HCK (Homo sapiens) (P08631 2-526 limits assumed): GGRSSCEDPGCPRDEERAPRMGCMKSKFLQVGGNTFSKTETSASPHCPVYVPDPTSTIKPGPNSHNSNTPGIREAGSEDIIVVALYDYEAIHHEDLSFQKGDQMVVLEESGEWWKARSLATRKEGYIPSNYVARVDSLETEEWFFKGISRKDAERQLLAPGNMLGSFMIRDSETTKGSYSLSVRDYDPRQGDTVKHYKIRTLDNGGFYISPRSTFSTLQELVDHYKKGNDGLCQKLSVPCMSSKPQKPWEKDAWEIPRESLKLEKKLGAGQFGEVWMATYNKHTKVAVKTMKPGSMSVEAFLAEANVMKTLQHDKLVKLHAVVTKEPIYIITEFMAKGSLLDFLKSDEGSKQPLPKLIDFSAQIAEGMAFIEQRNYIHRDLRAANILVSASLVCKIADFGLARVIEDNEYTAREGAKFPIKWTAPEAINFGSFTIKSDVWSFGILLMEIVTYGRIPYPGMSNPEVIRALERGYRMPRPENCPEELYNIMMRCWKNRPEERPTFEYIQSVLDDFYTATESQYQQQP

[9] = biological target: Calcium/calmodulin-dependent protein kinase type II subunit gamma (Homo sapiens) (UniProt Q13555); experiment: Inhibition of CAMK2G at 1 uM; method in brief: as §1
Chain of Calcium/calmodulin-dependent protein kinase type II subunit gamma (Homo sapiens) (Q13555 whole entry): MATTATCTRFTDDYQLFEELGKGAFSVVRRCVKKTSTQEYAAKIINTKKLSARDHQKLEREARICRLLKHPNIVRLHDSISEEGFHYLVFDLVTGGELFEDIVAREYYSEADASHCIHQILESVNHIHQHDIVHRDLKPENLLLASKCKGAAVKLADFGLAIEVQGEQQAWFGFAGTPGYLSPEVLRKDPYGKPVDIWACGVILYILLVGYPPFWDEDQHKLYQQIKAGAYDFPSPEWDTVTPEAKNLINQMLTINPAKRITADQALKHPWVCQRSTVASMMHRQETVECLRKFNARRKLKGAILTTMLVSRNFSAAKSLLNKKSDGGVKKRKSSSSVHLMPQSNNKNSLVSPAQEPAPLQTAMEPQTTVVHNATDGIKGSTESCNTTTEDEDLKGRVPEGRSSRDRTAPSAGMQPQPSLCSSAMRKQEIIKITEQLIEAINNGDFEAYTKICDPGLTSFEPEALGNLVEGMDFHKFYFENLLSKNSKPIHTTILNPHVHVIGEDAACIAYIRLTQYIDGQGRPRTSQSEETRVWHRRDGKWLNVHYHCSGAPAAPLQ

[10] = biological target: T3, Uncharacterized serine/threonine-protein kinase SBK3 (Homo sapiens) (UniProt P0C264); experiment: Inhibition of SgK110 at 1 uM
T3 sequence (whole entry): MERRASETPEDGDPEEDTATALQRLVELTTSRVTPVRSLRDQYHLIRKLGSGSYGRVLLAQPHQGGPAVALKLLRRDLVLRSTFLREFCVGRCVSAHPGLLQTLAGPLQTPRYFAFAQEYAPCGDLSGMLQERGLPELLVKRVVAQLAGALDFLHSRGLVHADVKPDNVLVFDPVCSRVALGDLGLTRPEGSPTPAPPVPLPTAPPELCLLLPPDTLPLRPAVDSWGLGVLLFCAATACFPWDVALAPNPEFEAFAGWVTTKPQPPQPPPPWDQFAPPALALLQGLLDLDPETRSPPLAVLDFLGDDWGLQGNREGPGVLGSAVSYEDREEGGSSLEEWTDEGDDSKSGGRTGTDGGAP

Chain of Protein-tyrosine kinase 6 (Homo sapiens) (Q13882 whole entry, looked up): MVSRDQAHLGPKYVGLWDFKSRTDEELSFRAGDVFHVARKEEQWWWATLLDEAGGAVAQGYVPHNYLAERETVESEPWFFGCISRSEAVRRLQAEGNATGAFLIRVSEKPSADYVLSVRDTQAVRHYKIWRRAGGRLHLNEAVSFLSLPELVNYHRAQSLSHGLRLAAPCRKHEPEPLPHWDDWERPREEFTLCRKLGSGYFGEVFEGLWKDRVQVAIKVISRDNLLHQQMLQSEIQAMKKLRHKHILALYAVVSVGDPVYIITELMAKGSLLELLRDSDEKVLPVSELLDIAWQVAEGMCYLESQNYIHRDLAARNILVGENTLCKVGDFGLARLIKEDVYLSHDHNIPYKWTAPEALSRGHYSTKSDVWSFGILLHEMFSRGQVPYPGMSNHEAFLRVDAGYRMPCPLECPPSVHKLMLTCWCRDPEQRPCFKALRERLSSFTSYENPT

inhibition [1]	inhibition [2]	inhibition [3]	inhibition [4]	inhibition [5]	inhibition [6]	inhibition [7]	inhibition [8]	inhibition [9]	inhibition [10]	SMILES
< 50%	93%	< 50%	< 50%	< 50%	< 50%	< 50%	< 50%	< 50%	< 50%	CN1CCN(c2ccc(-c3cnc4c(c3)N(Cc3cc(Cl)ccc3C(F)(F)F)CCN4)cn2)CC1
< 50%	–	< 50%	–	–	–	–	< 50%	< 50%	–	O=C(O)c1ccc(-c2cnc3c(c2)N(Cc2cc(Cl)ccc2C(F)(F)F)CCN3)cc1
< 50%	< 50%	< 50%	–	–	–	–	< 50%	< 50%	–	O=C(c1ccc(-c2cnc3c(c2)N(Cc2cc(Cl)ccc2C(F)(F)F)CCN3)cc1)N1CCC(N2CCCC2)CC1
< 50%	< 50%	< 50%	–	–	–	–	< 50%	< 50%	–	COC1CCN(C(=O)c2ccc(-c3cnc4c(c3)N(Cc3cc(Cl)ccc3C(F)(F)F)CCN4)cc2)CC1
< 50%	78%	< 50%	< 50%	< 50%	< 50%	< 50%	< 50%	< 50%	96%	FC(F)(F)c1ccc(Cl)cc1CN1CCNc2ncc(-c3ccnc(N4CCNCC4)c3)cc21
< 50%	96%	< 50%	< 50%	< 50%	< 50%	< 50%	< 50%	< 50%	71%	CC(=O)N1CCN(c2cc(-c3cnc4c(c3)N(Cc3cc(Cl)ccc3C(F)(F)F)CCN4)ccn2)CC1
< 50%	88%	58.5%	< 50%	< 50%	< 50%	< 50%	< 50%	< 50%	< 50%	CN1CCN(c2ccc(-c3cnc4c(c3)N(Cc3cc(F)ccc3F)CCN4)cn2)CC1
< 50%	< 50%	85%	< 50%	< 50%	< 50%	< 50%	< 50%	< 50%	< 50%	CN1CCN(c2ccc(-c3cnc4c(c3)N(Cc3c(F)ccc(F)c3Cl)CCN4)cn2)CC1
< 50%	< 50%	< 50%	–	–	–	–	< 50%	< 50%	–	O=C(c1ccc(-c2cnc3c(c2)N(Cc2cc(Cl)ccc2C(F)(F)F)CCN3)cc1)N1CCCCC1
< 50%	89%	< 50%	< 50%	< 50%	< 50%	< 50%	< 50%	< 50%	< 50%	CN1CCN(c2ccc(-c3cnc4c(c3)N(Cc3cc(Cl)ccc3Cl)CCN4)cn2)CC1
